Experimental data taken from ChEMBL document CHEMBL4152256, “Structure-activity relationship of new antimalarial 1-aryl-3-susbtituted propanol derivatives: Synthesis, preliminary toxicity profiling, parasite life cycle stage studies, target exploration, and targeted delivery” (Eur J Med Chem, 2018).
Calls of active or inactive are those of the source. No cut-off for these calls is given here.

Tests used:
[1] = molecular target: T1, HSP90 (Plasmodium falciparum 3D7) (UniProt Q8IL32); assay: Binding affinity to Plasmodium falciparum HSP90 nucleotide binding domain at 0.5 mM by SYPRO orange dye based DSF analysis
T1 sequence (whole entry): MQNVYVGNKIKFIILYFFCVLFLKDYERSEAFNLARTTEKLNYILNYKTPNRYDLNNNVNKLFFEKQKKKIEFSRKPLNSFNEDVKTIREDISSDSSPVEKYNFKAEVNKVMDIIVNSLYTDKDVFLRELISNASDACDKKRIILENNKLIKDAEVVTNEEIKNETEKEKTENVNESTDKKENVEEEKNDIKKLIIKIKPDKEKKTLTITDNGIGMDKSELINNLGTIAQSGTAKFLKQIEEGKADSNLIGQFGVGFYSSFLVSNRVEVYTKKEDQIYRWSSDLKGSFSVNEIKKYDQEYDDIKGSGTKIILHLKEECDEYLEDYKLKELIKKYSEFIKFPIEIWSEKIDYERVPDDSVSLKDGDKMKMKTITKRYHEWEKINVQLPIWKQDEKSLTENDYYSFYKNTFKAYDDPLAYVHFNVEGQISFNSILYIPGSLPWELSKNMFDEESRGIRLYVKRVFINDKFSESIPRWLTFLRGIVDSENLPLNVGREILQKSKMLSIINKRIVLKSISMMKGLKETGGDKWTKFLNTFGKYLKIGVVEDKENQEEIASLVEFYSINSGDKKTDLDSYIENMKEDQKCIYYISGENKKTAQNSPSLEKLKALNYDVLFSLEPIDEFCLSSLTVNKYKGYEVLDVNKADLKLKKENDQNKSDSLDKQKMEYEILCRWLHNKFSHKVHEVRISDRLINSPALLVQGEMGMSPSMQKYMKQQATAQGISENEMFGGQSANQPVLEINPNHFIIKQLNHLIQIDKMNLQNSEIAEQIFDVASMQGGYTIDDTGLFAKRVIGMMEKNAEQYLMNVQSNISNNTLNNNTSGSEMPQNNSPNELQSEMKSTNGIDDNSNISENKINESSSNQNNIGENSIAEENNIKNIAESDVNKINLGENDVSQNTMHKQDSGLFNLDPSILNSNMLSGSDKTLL
Method in brief: (§1)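 Recombinant P. falciparum Hsp90 or GRP94 nucleotide-binding domain (0.05–0.2 mg/mL, optimized per protein) in 25 mM HEPES pH 7.5, 250 mM NaCl. Compound final concentration was 0.5 mM, with SYPRO Orange at 1:1000. Samples were heated from 18 to 90 °C at 1 °C/min. Tm was taken as the Boltzmann-fit inflection point. ΔTm = Tm with ligand minus Tm without, and shifts beyond ±1 °C were counted significant.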

Plasmodium falciparum [2] = assay: Binding affinity to Plasmodium falciparum GRP94 nucleotide binding domain at 0.5 mM by SYPRO orange dye based DSF analysis; method in brief: as §1
HSP90 = molecular target: T2, HSP90 (Plasmodium falciparum 3D7, UniProt Q8IL32); assay: (§2) Binding affinity to Plasmodium falciparum HSP90 nucleotide binding domain by SPR analysis
T2 sequence (Q8IL32 whole entry): T1 sequence (whole entry)
Method in brief: (§3)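 Purified PfHsp90 and PfGRP94 nucleotide-binding domains were amine-coupled to a CM5 chip (3000 and 7000 RU, respectively), with a blank reference surface. Seven compound concentrations (0.4 nM–1 mM) were injected in triplicate at 30 µL/min, 25 °C, in random order. Running buffer: 10 mM HEPES pH 7.4, 150 mM NaCl, 0.005% P20, 1% DMSO, 2 mM MgCl2. Kd came from double-referenced sensorgrams.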

[3] = (§4) Binding affinity to Plasmodium falciparum GRP94 nucleotide binding domain by SPR analysis; method in brief: as §3
Plasmodium falciparum [4] = assay: Antiplasmodial activity against multidrug-resistant Plasmodium falciparum FCR-3 by [3H]-hypoxanthine incorporation assay; format: functional, organism-based, FCR-3/Gambia
Method in brief: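 Blood-stage P. falciparum 3D7 and FCR-3 were tested by a modified [3H]-hypoxanthine incorporation assay. Chloroquine was the reference in all runs.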

[5] = Cytotoxicity against human HepG2A16 cells by MTT assay; format: cell-based
Method in brief: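 MTT viability assay on HepG2-A16 cells, giving CC50 values.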

Plasmodium berghei [6] = assay: Antiplasmodial activity against GFP-fused Plasmodium berghei sporozoites infected in human HepG2A16 cells treated simultaneously with infection by fluorescence microscopic analysis; format: functional, organism-based; settings: Plasmodium berghei, HepG2A16; read-out: IC50
Method in brief: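 HepG2-A16 cells (3 × 10^4/well, collagen-coated) infected with PbGFP sporozoites (5 × 10^3 to 1 × 10^4/well) and treated at the same time. Top concentration 10 µg/mL in DMEM, seven serial dilutions. Medium and compound renewed at 3 h and every 24 h. After 40 h at 37 °C: methanol fixation, anti-Plasmodium Hsp70 immunolabeling, Alexa 594 secondary, DAPI; high-content imaging.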

Plasmodium falciparum [7] = assay: Antiplasmodial activity against Plasmodium falciparum FCR-3 sporozoites infected in human primary hepatocytes treated simultaneously with infection by DAPI staining based HCS analysis; format: functional, organism-based, FCR-3/Gambia; settings: Plasmodium falciparum, FCR-3/Gambia; read-out: IC50
[8] = Cytotoxicity against human primary hepatocytes after 48 hrs by MTT assay; format: cell-based, Hepatocyte
Method in brief: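 Primary human hepatocytes seeded at 2 × 10^5/well and grown 24 h at 37 °C, 5% CO2. Compound dilutions added in triplicate for 48 h. MTT (2 mg/mL) added for 4 h, then DMSO for 20 min; absorbance read at 550 nm. Untreated and diluent controls included; CC50 calculated.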

[9] = Selectivity index, ratio of CC50 for human HepG2A16 cells to IC50 for GFP-fused Plasmodium berghei sporozoites infected in human HepG2A16 cells; format: toxicity, cell-based; settings: read-out: Ratio CC50/IC50
Method in brief: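 HepG2-A16 cells were grown at 3 × 10^4 per well on collagen and infected with GFP P. berghei sporozoites (5 × 10^3 to 1 × 10^4 per well) from A. stephensi salivary glands. Compounds were added at infection, from 10 µg/mL top plus seven serial dilutions, and refreshed at 3 h and then every 24 h. After 40 h at 37 °C, EEFs were methanol-fixed, anti-Hsp70 immunolabelled and counted by high-content imaging. SI = HepG2 CC50 / liver-stage IC50.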

[10] = Selectivity index, ratio of CC50 for human primary hepatocytes to IC50 for Plasmodium falciparum FCR-3 sporozoites infected in human primary hepatocytes; format: toxicity, cell-based; settings: read-out: Ratio CC50/IC50
Method in brief: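 Primary human hepatocytes were plated at 8 × 10^4 per well on collagen and infected with P. falciparum sporozoites (2.5 × 10^4 per well). Compounds were given at infection from 10 µg/mL plus seven dilutions, refreshed every 24 h, for 8 days. EEFs were read by Hsp70 immunostaining. […] Two independent experiments were run.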

Plasmodium falciparum [11] = assay: Antiplasmodial activity against multidrug-resistant Plasmodium falciparum C235 after 72 hrs by MSF assay; format: functional, organism-based; settings: C235, 72 h
Method in brief: (§5)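 D6 and C235 strains from the Walter Reed Army Institute of Research were tested by the Malaria SYBR Green-I fluorescence assay.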

Plasmodium falciparum [12] = assay: Antiplasmodial activity against Plasmodium falciparum D6 after 72 hrs by MSF assay; format: functional, organism-based; settings: D6, 72 h; method in brief: as §5
[13] = Selectivity index, ratio of GI50 for African green monkey vero cells to IC50 for multidrug-resistant Plasmodium falciparum FCR-3; format: toxicity; settings: read-out: Selectivity Index
Plasmodium berghei [14] = assay: Antiplasmodial activity against Plasmodium berghei ANKA infected in Swiss mouse assessed as reduction in parasitemia at 50 mg/kg/day, po for 4 consecutive days by Giemsa staining based assay relative to control; format: functional; parameters: scale not given: the % may be the effect or the level left
[15] = Selectivity index, ratio of CC50 for human HepG2A16 cells by MTT assay to IC50 for multidrug-resistant Plasmodium falciparum FCR-3; format: toxicity
Method in brief: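 HepG2-A16 human hepatoma cells were tested by MTT viability assay to give CC50. Blood-stage activity was measured against the multidrug-resistant P. falciparum FCR-3 strain by [3H]-hypoxanthine incorporation to give IC50. SI = CC50 HepG2 / FCR-3 IC50.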

Plasmodium berghei [16] = assay: Antiplasmodial activity against Plasmodium berghei ANKA infected in mouse assessed as inhibition of parasitemia at 50 mg/kg/day, po for 4 consecutive days starting from 2 hrs post infection by MSF assay relative to control; format: functional
Method in brief: (§6)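 Swiss male mice (20 ± 2 g) infected ip with 10^7 P. berghei ANKA parasitized cells (day 0). Five per group dosed orally 2 h after infection and daily on days 0–3. Test compounds at 50 mg/kg/day in water:DMSO; chloroquine diphosphate at 3 mg/kg/day; vehicle controls. Parasitemia measured on day 4 by MSF assay; survival checked daily.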

Plasmodium berghei [17] = assay: Antiplasmodial activity against Plasmodium berghei ANKA infected in mouse assessed as inhibition of parasitemia at 3 mg/kg/day, po for 4 consecutive days starting from 2 hrs post infection by MSF assay relative to control; format: functional; method in brief: as §6
[18] = Drug encapsulation in liposomes assessed as encapsulation efficiency in citrate/phosphate buffered measured after ultracentrifugation using compound addition to preformed liposomes by UV/Vis spectroscopy relative to untreated control; format: physicochemical; settings: artificial membrane
Method in brief: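 Compound loaded into DSPC:cholesterol:DSPE-PEG2000-Mal:DOPE-Rho (84.5:10:5:0.5) liposomes using a citrate (pH 4.0)/PBS pH gradient. Drug measured by UV/vis after SDS disruption at each step: citrate liposomes, after buffer exchange to PBS (chloroquine added to preformed liposomes here), and after ultracentrifugation. Encapsulation efficiency = % of drug that is encapsulated out of total drug in the sample.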

Plasmodium berghei [19] = assay: Antiplasmodial activity against Plasmodium berghei ANKA infected in mouse assessed as mouse survival time at 3 mg/kg/day, po for 4 consecutive days starting from 2 hrs post infection by MSF assay; format: functional
Method in brief: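 Swiss male mice (20 ± 2 g) infected i.p. with 10^7 P. berghei ANKA parasitized cells in 0.1 mL 0.9% saline (day 0). Oral dosing began 2 h post-infection and continued daily on days 0–3, five mice per batch. Test drugs were given at 50 mg/kg/day in water:DMSO and chloroquine diphosphate at 3 mg/kg/day; a vehicle control was included. Survival was checked daily, and parasitemia was read on day 4 by modified MSF assay.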

Plasmodium berghei [20] = assay: Antiplasmodial activity against GFP-fused Plasmodium berghei in Anopheles stephensi mosquitoes feeded on blood from infected mouse at 100 mg/kg, ip pretreated for 1.5 hrs followed by blood feeding of mosquito assessed as reduction in infection of mosquito and measured at 8 days post mosquitoes infection by fluorescence microscopic method relative to control; format: functional; parameters: scale not given: the % may be the effect or the level left
Method in brief: (§7)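 Mice (two per group) infected ip with 200 µL PbGFP-infected RBCs (3000 parasites/µL); gametocytes checked at day 4. Compound given ip at 100 mg/kg in DMSO 1.5 h before A. stephensi fed 1 h on mice at 1% gametocytaemia. Untreated and DMSO-treated mice as controls. After 8 days, 30 mosquitoes per group dissected; midgut oocysts counted by fluorescence microscopy; inhibition relative to control oocyst numbers (100%).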

Plasmodium berghei [21] = assay: Antiplasmodial activity against GFP-fused Plasmodium berghei in Anopheles stephensi mosquitoes feeded on blood from infected mouse at 100 mg/kg, ip pretreated for 1.5 hrs followed by blood feeding of mosquito assessed as reduction in number of oocysts in mosquito midgut and measured at 8 days post mosquitoes infection by fluorescence microscopic method relative to control; format: functional; parameters: scale not given: the % may be the effect or the level left; method in brief: as §7
[22] = molecular target: T1, HSP90 (Plasmodium falciparum 3D7); assay: as §2; method in brief: as §3
Plasmodium falciparum [23] = assay: as §4; method in brief: as §3
[24] = Plasmodium falciparum, FCR-3/Gambia, 3 h

Compound | Activity [1] | Activity (Plasmodium falciparum [2]) | CC50 ([5]; HepG2A16 cells) | IC50 (Plasmodium berghei [6]) | IC50 (Plasmodium falciparum [7]) | CC50 at 48 h [8] | selectivity ratio [9] | selectivity ratio [10] | also measured
CC(C)NCC(O)Cn1c2ccc(Cl)cc2c2cc(Cl)ccc21 (stereo unspecified) | inactive | inactive |  |  |  |  |  |  | Kd (HSP90): 7 nM; Kd [3]: 4.48 mM
COc1cc(NC(C)CCCN)c2ncccc2c1 (stereo unspecified) [PRIMAQUINE] |  |  | 120 µM | 3.65 µM | 400 nM | 54 µM | 32.9 | 135 | IC50 (Plasmodium falciparum [4]; [24]): 1180 nM
O=[N+]([O-])c1ccc(N2CCC(NCCC(O)c3ccc(F)c4ccccc34)CC2)c(C(F)(F)F)c1 (stereo in doubt; 8) |  |  |  | 12.1 µM | 1790 nM | 13.1 µM | 0.5 | 7.3 | IC50 (Plasmodium falciparum [4]): 150 nM; IC50 (Plasmodium falciparum [11]): 130 nM; IC50 (Plasmodium falciparum [12]): 110 nM; selectivity ratio [13]: 37; Activity (Plasmodium berghei [14]): 98%; CC50 [5]: 5.7 µM; Ratio CC50/IC50 [15]: 38; inhibition in vivo at 50 mg/kg/day (Plasmodium berghei [16]): 96.4%
CCN(CC)CCCC(C)Nc1ccnc2cc(Cl)ccc12.O=P(O)(O)O.O=P(O)(O)O (stereo unspecified) [CHLOROQUINE PHOSPHATE] |  |  |  |  |  |  |  |  | inhibition in vivo at 3 mg/kg/day (Plasmodium berghei [17]): 88.5%; Activity [18]: 95.8%
CCN(CC)CCCC(C)Nc1ccnc2cc(Cl)ccc12 (stereo unspecified) [CHLOROQUINE] |  |  | 137 µM |  |  |  |  |  | MSD (Plasmodium berghei [19]): 11 days
OC(CN1CCN(Cc2ccccc2)CC1)Cn1c2ccc(Cl)cc2c2cc(Cl)ccc21 (stereo unspecified) | inactive | inactive |  |  |  |  |  |  | Kd (HSP90): 27 nM; Kd [3]: 1.7e-05 mM
O=[N+]([O-])c1ccc(N2CCC(NCCC(O)c3ccc(F)cc3)CC2)c(C(F)(F)F)c1 (stereo unspecified) | inactive | inactive | 10.4 µM | 18.2 µM | 1710 nM | 19.5 µM | 0.6 | 11.4 | IC50 (Plasmodium falciparum [4]; [24]): 480 nM; selectivity ratio ([15]; HepG2A16 cells, read-out: Ratio CC50/IC50): 22; Activity (Plasmodium berghei [20]): 24%; Activity (Plasmodium berghei [21]): 70%; Activity [22]: inactive; Activity (Plasmodium falciparum [23]): inactive
